Results on 30 compounds are retold here after paper PMC3517065 (ChemMedChem, 2012).

SMILES strings stand for the structures.

The first data set concerns HIV-1 in permissive cells (MT-4).
Assay: not given
To be noted: which do not express A3G; cited from earlier work.
In the case of `COc1ccccc1NC(=O)c1ccccc1Sc1ccc([N+](=O)[O-])cc1` [5a (RN18), N-(2-Methoxyphenyl)-2-((4-nitrophenyl)thio)benzamide], the “inhibition of HIV-1 replication in permissive cells” value is on record as “not in permissive cells”.

System in another data set: not listed separately
Kind of data set: MTT-based cell viability assay. To be noted: human, HeLa cells. In a few lines:
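HeLa cells harvested in log phase, seeded at 1×10^3 per well in DMEM with 10% FBS, kept at 37 °C with 5% CO2. Test compound added 24 h after seeding from 10× stocks in DMEM; controls were DMEM alone and medium with DMSO (final 1%). At 72 h, MTT (2 mg mL−1 in PBS) added for 4 h; formazan dissolved in DMSO, A550 read. Value is the concentration reducing absorbance to 50% of control.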
The CC50 is the concentration at which the toxic effect on the cells reaches its halfway point. Consider `COc1ccc(COc2ccccc2C(=O)Nc2ccccc2OC)cc1` [43j, 2-(4-methoxybenzyloxy)-N-(2-methoxyphenyl)benzamide], for which the CC50 at 72 h is over 100 µM.

In turn, `COc1ccccc1C(=O)Nc1ccccc1Oc1ccc([N+](=O)[O-])cc1` [29k, 2-Methoxy-N-(2-(4-nitrophenoxy)phenyl)benzamide] had a CC50 at 72 h of over 100 µM.

Compound `CC(C)(C)OC(=O)N1CCN(C(=O)c2ccccc2Sc2ccc([N+](=O)[O-])cc2)CC1` [15h, tert-Butyl 4-(2-((4-nitrophenyl)thio)benzoyl)piperazine-1-carboxylate] registered a CC50 at 72 h of 70 µM.

For the compound `COc1ccccc1NS(=O)(=O)c1ccccc1Sc1ccc([N+](=O)[O-])cc1` [5d, N-(2-Methoxyphenyl)-2-((4-nitrophenyl)thio)benzenesulfonamide], the CC50 at 72 h is over 100 µM.

Regarding `O=C(Nc1cccc(CO)c1)c1ccccc1Sc1ccc([N+](=O)[O-])cc1` [15f, N-(3-(Hydroxymethyl)phenyl)-2-((4-nitrophenyl)thio)benzamide], the CC50 at 72 h is over 100 µM.

As to `COC(=O)c1ccc(COc2ccccc2NC(=O)c2ccccc2OC)cc1` [45k, Methyl 4-((2-(2-methoxybenzamido)phenoxy)methyl)benzoate], the CC50 at 72 h is over 100 µM.

Compound `COc1ccccc1NC(=O)c1ccccc1Oc1ccc2c(c1)OCO2` [23h, 2-(Benzo[d][1,3]dioxol-5-yloxy)-N-(2-methoxyphenyl)benzamide] had a CC50 at 72 h of over 100 µM.

`COc1ccccc1C(=O)Nc1ccccc1OCc1ccc([N+](=O)[O-])cc1` [40k, N-(2-(4-Nitrobenzyloxy)phenyl)-2-methoxybenzamide]: the CC50 at 72 h was over 100 µM.

Take `O=C(Nc1ccc2c(c1)OCO2)c1ccccc1Sc1ccc([N+](=O)[O-])cc1Cl` [16d, N-(Benzo[d][1,3]dioxol-5-yl)-2-((2-chloro-4-nitrophenyl)thio)benzamide]: the half-maximal cytotoxic concentration (CC50) at 72 h was over 100 µM.

In the case of `COc1ccccc1NS(=O)(=O)c1ccccc1Sc1ccc(N)cc1` [6d, 2-((4-Aminophenyl)thio)-N-(2-methoxyphenyl)benzenesulfonamide], the CC50 at 72 h is over 100 µM.

As to `COc1ccccc1NC(=O)c1ccccc1OCc1cccc([N+](=O)[O-])c1` [41j, N-(2-Methoxyphenyl)-2-((3-nitrobenzyl)oxy)benzamide], the CC50 at 72 h was over 100 µM.

Compound `COc1ccccc1C(=O)Nc1ccccc1Oc1ccc(OC(C)=O)cc1` [32k, 4-(2-(2-Methoxybenzamido)phenoxy)phenyl acetate] registered a CC50 at 72 h of over 100 µM.

In turn, `COc1ccccc1NC(=O)c1ccccc1Sc1ccccc1` [4a, N-(2-Methoxyphenyl)-2-(phenylthio)benzamide] displayed a CC50 at 72 h of over 100 µM.

`COc1ccccc1S(=O)(=O)Nc1ccccc1Sc1ccc([N+](=O)[O-])cc1` [5e, 2-Methoxy-N-(2-(4-nitrophenylthio)phenyl)benzenesulfonamide] gave a CC50 at 72 h of over 100 µM.

Turning to `COc1ccc(Oc2ccccc2NC(=O)c2ccccc2OC)cc1` [31k, 2-Methoxy-N-(2-(4-methoxyphenoxy)phenyl)benzamide], the CC50 at 72 h is over 100 µM.

Regarding `COc1ccccc1NC(=O)c1ccccc1OCc1ccc([N+](=O)[O-])cc1` [40j, N-(2-Methoxyphenyl)-2-((4-nitrobenzyl)oxy)benzamide], the CC50 at 72 h is over 100 µM.

Consider `COc1ccccc1S(=O)(=O)Nc1ccccc1Sc1ccc(N)cc1` [6e, N-(2-(4-aminophenylthio)phenyl)-2-methoxybenzenesulfonamide], for which the CC50 at 72 h came out at 65 µM.

In turn, `COC(=O)c1ccc(Oc2ccccc2NC(=O)c2ccccc2OC)cc1` [33k, Methyl 4-(2-(2-methoxybenzamido)phenoxy)benzoate] gave a CC50 at 72 h of over 100 µM.

`COc1ccccc1NC(=O)c1ccccc1Oc1ccc(N)cc1` [19a, 2-(4-Aminophenoxy)-N-(2-methoxyphenyl)benzamide] registered a 50% cytotoxic concentration (CC50) at 72 h of over 100 µM.

On to `COc1ccccc1NC(=O)c1ccccc1Sc1ccc([N+](=O)[O-])cc1Cl` [16a, 2-(2-Chloro-4-nitrophenylthio)-N-(2-methoxyphenyl)benzamide], for which it took 50 µM to reach half-maximal cytotoxicity (CC50 at 72 h).

In the case of `O=C(Nc1ccccc1CO)c1ccccc1Sc1ccc([N+](=O)[O-])cc1` [15e, N-(2-(Hydroxymethyl)phenyl)-2-((4-nitrophenyl)thio)benzamide], the 50% cytotoxic concentration (CC50) at 72 h is over 100 µM.

With `COc1ccccc1C(=O)Nc1ccccc1Sc1ccc(N)cc1` [6c, N-(2-(4-Aminophenylthio)phenyl)-2-methoxybenzamide], the CC50 at 72 h was determined as 60 µM.

Regarding `COc1ccccc1CC(=O)Nc1ccccc1Sc1ccc([N+](=O)[O-])cc1` [5f, 2-(2-Methoxyphenyl)-N-(2-((4-nitrophenyl)thio)phenyl)acetamide], the CC50 at 72 h was over 100 µM.

On to `COc1ccccc1C(=O)Nc1ccccc1Oc1ccc(N(C)C)cc1` [30k, N-(2-(4-(Dimethylamino)phenoxy)phenyl)-2-methoxybenzamide], for which the CC50 at 72 h is over 100 µM.

The compound `COc1ccccc1NC(=O)c1ccccc1Sc1ccc([N+](=O)[O-])cc1` [5a (RN18), N-(2-Methoxyphenyl)-2-((4-nitrophenyl)thio)benzamide] came in with a CC50 at 72 h of over 100 µM.

As for `O=C(Nc1ccccc1CO)c1ccccc1Oc1ccc([N+](=O)[O-])cc1` [18e, N-(2-(hydroxymethyl)phenyl)-2-(4-nitrophenoxy)benzamide], it took 25 µM to reach half-maximal cytotoxicity (CC50 at 72 h).

`COc1ccccc1NC(=O)c1ccccc1Oc1ccc([N+](=O)[O-])cc1` [18a, N-(2-Methoxyphenyl)-2-(4-nitrophenoxy)benzamide] showed a CC50 at 72 h of 15 µM.

The compound `COc1ccccc1NC(=O)c1ccccc1Sc1ccc(N)cc1` [6a, 2-((4-Aminophenyl)thio)-N-(2-methoxyphenyl)benzamide] gave a CC50 at 72 h of over 100 µM.

As for `COc1ccccc1C(=O)Nc1ccccc1Sc1ccc([N+](=O)[O-])cc1` [5c, N-(2-(4-Nitrophenylthio)phenyl)-2-methoxybenzamide], the CC50 at 72 h was over 100 µM.

In turn, `O=C(Cc1ccccc1F)Nc1ccccc1Sc1ccc([N+](=O)[O-])cc1` [5g, 2-(2-Fluorophenyl)-N-(2-((4-nitrophenyl)thio)phenyl)acetamide] came in with a CC50 at 72 h of over 100 µM.
